Assay results from ChEMBL document CHEMBL4219134, “Xanthone derivatives as phosphoglycerate mutase 1 inhibitors: Design, synthesis, and biological evaluation” (Bioorg Med Chem, 2018).

Tests used:
[1] = molecular target: T1, Phosphoglycerate mutase 1 (Homo sapiens, UniProt P18669); test: Inhibition of recombinant PGAM1 (unknown origin) at 20 uM using 3-PG as substrate preincubated for 2 mins followed by substrate addition relative to control
In short: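 Same coupled PGAM1 assay: recombinant enzyme preincubated 2 min at room temperature with compound in 50 mM Tris pH 8.0. Enolase/PK/LDH mix with ADP, MgCl2, KCl and NADH added, then 3PG (200 mM stock) to start. OD340 decrease measured; inhibition ratio recorded at 20 µM.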
Target sequence in this assay (P18669 2-254 limits assumed): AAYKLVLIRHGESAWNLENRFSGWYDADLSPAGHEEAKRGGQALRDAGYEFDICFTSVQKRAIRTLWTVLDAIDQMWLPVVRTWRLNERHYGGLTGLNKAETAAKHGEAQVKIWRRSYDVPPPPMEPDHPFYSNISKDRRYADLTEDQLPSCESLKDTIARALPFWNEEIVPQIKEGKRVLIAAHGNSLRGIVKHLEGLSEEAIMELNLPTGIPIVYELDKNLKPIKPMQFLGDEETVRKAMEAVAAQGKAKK

[2] = molecular target: T1, Phosphoglycerate mutase 1; test: Inhibition of recombinant PGAM1 (unknown origin) using 3-PG as substrate preincubated for 2 mins followed by substrate addition
In short: (§1)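 Recombinant PGAM1 plus compound (DMSO) in 50 mM Tris pH 8.0, preincubated 2 min at room temperature. Started with 3PG (200 mM stock); NADH oxidation read as OD340 decrease. IC50 from triplicates, mean ± sd.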
Target sequence in this assay (P18669 whole entry): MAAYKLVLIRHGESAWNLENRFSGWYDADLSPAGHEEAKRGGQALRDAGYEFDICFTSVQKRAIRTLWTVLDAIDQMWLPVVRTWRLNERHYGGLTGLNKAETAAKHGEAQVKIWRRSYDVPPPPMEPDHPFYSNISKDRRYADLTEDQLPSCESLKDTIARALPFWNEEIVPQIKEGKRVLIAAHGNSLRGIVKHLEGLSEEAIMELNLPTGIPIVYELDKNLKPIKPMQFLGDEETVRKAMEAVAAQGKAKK

PANC-1 = test: Antiproliferative activity against human PANC1 cells after 72 hrs by MTT assay; format: functional, cell-based; details: PANC-1, 72 h
In short: (§2)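 MTT assay: 2 × 10^3 cells per well, cultured 24 h at 37 °C. Compound then added for 72 h at 37 °C, followed by 0.5 mg mL-1 MTT for 4 h. Formazan dissolved in DMSO and absorbance read at 570 nm. IC50 from triplicate experiments, mean ± sd.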

MCF7 = test: Antiproliferative activity against human MCF7 cells after 72 hrs by MTT assay; format: functional, cell-based; details: MCF7, 72 h; in short: as §2
[3] = molecular target: L-lactate dehydrogenase (Homo sapiens) (UniProt V9HWB9); test: Inhibition of LDH (unknown origin) at 5 uM using 2-PG relative to control
In short: (§3)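 PGAM1 omitted to test the downstream coupling enzymes. Compound (0.5 mM stock) preincubated 2 min at room temperature in 50 mM Tris pH 8.0. OD340 decrease read; inhibition ratio at 5 µM.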

Homo sapiens [4] = organism: Homo sapiens; test: Inhibition of pyruvate kinase (unknown origin) at 5 uM using 2-PG relative to control; in short: as §3
NCI-H1299 = test: Antiproliferative activity against human H1299 cells after 72 hrs by MTT assay; format: functional, cell-based; details: NCI-H1299, 72 h; in short: as §2
Homo sapiens [5] = organism: Homo sapiens; test: Inhibition of enolase (unknown origin) at 5 uM using 2-PG relative to control; in short: as §3
[6] = molecular target: T1, Phosphoglycerate mutase 1; test: Binding affinity to PGAM1 (unknown origin) assessed as change in melting temperature by SYPRO Orange-dye based fluorescence thermal shift assay
In short: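 PGAM1 protein at 200 µg/ml with compound at 12.5 to 50 µM in 20 mM Tris-HCl, 100 mM NaCl, pH 7.4. Melting monitored by SYPRO orange fluorescence at 610 nm; Tm shift recorded.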
Target sequence in this assay (P18669 2-254 limits assumed): as the sequence (P18669 2-254 limits assumed) above

[7] = molecular target: T1, Phosphoglycerate mutase 1; test: Inhibition of PGAM1 (unknown origin); in short: as §1
Target sequence in this assay (P18669 whole entry): as the sequence (P18669 whole entry) above

[8] = molecular target: T1, Phosphoglycerate mutase 1; test: Inhibition of PGAM1 in human MDA-MB-231 cells using 3-PGA as substrate after 2 hrs in by UV-vis spectrophotometric method; format: cell-based
Target sequence in this assay (P18669 whole entry): as above

| inhibition [1] [%] | IC50 [2] [µM] | IC50 (PANC-1) [µM] | IC50 (MCF7) [µM] | inhibition [3] [%] | inhibition (Homo sapiens [4]) [%] | IC50 (NCI-H1299) [µM] | inhibition (Homo sapiens [5]) [%] | Activity [6] | IC50 [7] [µM] | IC50 [8] [µM] | Structure (SMILES) |
| --- | --- | --- | --- | --- | --- | --- | --- | --- | --- | --- | --- |
| < 10 | > 20 | – | – | – | – | – | – | – | – | – | COc1c(NS(=O)(=O)c2cccc(C#N)c2)cc2oc3cccc(OC)c3c(=O)c2c1O |
| < 10 | > 20 | – | – | – | – | – | – | – | – | – | COc1c(NS(=O)(=O)c2ccc(C3CCCCC3)cc2)cc2oc3cccc(OC)c3c(=O)c2c1O |
| < 10 | > 20 | – | – | – | – | – | – | – | – | – | COc1c(NS(=O)(=O)c2ccccc2)cc2oc3cccc(OC)c3c(=O)c2c1O |
| < 10 | > 20 | – | – | – | – | – | – | – | – | – | COc1c(NS(=O)(=O)c2ccc(I)cc2)cc2oc3cccc(OC)c3c(=O)c2c1O |
| < 10 | > 20 | – | – | – | – | – | – | – | – | – | COc1c(NS(=O)(=O)c2ccc(F)cc2)cc2oc3cccc(OC)c3c(=O)c2c1O |
| < 10 | > 20 | – | – | – | – | – | – | – | – | – | COc1c(NS(=O)(=O)c2cccc3ccccc23)cc2oc3cccc(OC)c3c(=O)c2c1O |
| < 10 | > 20 | – | – | – | – | – | – | – | – | – | COc1c(NS(=O)(=O)c2ccc(Br)cc2)cc2oc3cccc(OC)c3c(=O)c2c1O |
| < 10 | > 20 | – | – | – | – | – | – | – | – | – | COc1c(NS(=O)(=O)c2ccc(N3CCCCC3)cc2)cc2oc3cccc(OC)c3c(=O)c2c1O |
| – | 1.2 | > 200 | 44.9 | 8 | 8 | 12.9 | 8 | – | – | – | O=c1c2c(O)cccc2oc2cc(NS(=O)(=O)c3ccc(-c4ccccc4)cc3)c(O)c(O)c12 |
| < 10 | > 20 | – | – | – | – | – | – | – | – | – | COc1c(NS(=O)(=O)c2ccc(C#N)cc2)cc2oc3cccc(OC)c3c(=O)c2c1O |
| < 10 | > 20 | – | – | – | – | – | – | – | – | – | COc1c(NS(=O)(=O)c2ccc(C)cc2)cc2oc3cccc(OC)c3c(=O)c2c1O |
| < 10 | > 20 | – | – | – | – | – | – | – | – | – | COc1c(NS(=O)(=O)c2ccc(N3CCCC3)cc2)cc2oc3cccc(OC)c3c(=O)c2c1O |
| < 10 | > 20 | – | – | – | – | – | – | – | – | – | COc1c(NS(=O)(=O)c2ccc3ccccc3c2)cc2oc3cccc(OC)c3c(=O)c2c1O |
| < 10 | > 20 | – | – | – | – | – | – | – | – | – | COc1c(NS(=O)(=O)c2ccc(Cl)cc2)cc2oc3cccc(OC)c3c(=O)c2c1O |
| < 10 | > 20 | – | – | – | – | – | – | – | – | – | COc1c(NS(=O)(=O)c2ccc(-c3ccccc3)cc2)cc2oc3cccc(OC)c3c(=O)c2c1O |
| < 10 | > 20 | – | – | – | – | – | – | – | – | – | COc1c(NS(=O)(=O)Cc2ccccc2)cc2oc3cccc(OC)c3c(=O)c2c1O |
| < 10 | > 20 | – | – | – | – | – | – | – | – | – | COc1c(NS(=O)(=O)c2ccc(C(F)(F)F)cc2)cc2oc3cccc(OC)c3c(=O)c2c1O |
| < 10 | > 20 | – | – | – | – | – | – | – | – | – | COc1c(NS(=O)(=O)c2ccc(C(C)(C)C)cc2)cc2oc3cccc(OC)c3c(=O)c2c1O |

More lines, now with the values behind:

| Structure (SMILES) | inhibition [1] [%] | IC50 [2] [µM] | IC50 (PANC-1) [µM] | IC50 (MCF7) [µM] | inhibition [3] [%] | inhibition (Homo sapiens [4]) [%] | IC50 (NCI-H1299) [µM] | inhibition (Homo sapiens [5]) [%] | Activity [6] | IC50 [7] [µM] | IC50 [8] [µM] |
| --- | --- | --- | --- | --- | --- | --- | --- | --- | --- | --- | --- |
| O=c1c2c(O)cccc2oc2cc(NS(=O)(=O)c3ccc4ccccc4c3)c(O)c(O)c12 | – | 1.6 | > 200 | 43.3 | 9 | 9 | 22.6 | 9 | – | – | – |
| O=c1c2c(O)cccc2oc2cc(NS(=O)(=O)Cc3ccccc3)c(O)c(O)c12 | – | 1.9 | > 200 | > 200 | 12 | 12 | 62.9 | 12 | – | – | – |
| O=c1c2c(O)cccc2oc2cc(NS(=O)(=O)c3cccc4ccccc34)c(O)c(O)c12 | – | 1.7 | 101 | 27.3 | 7 | 7 | 23.2 | 7 | – | – | – |
| O=c1c2c(O)cccc2oc2cc(NS(=O)(=O)c3ccc(C4CCCCC4)cc3)c(O)c(O)c12 | – | 0.5 | 35.3 | 26.6 | 9 | 9 | 10.7 | 9 | Dose-dependent effect | – | – |
| Cc1ccc(S(=O)(=O)Nc2cc3oc4cccc(O)c4c(=O)c3c(O)c2O)cc1 | – | 7.2 | 20.7 | 44.9 | 2 | 2 | 13.2 | 2 | – | – | – |
| O=C1c2ccccc2C(=O)c2c1cc(S(=O)(=O)O)c(O)c2O [ALIZARIN RED] | – | – | – | – | – | – | – | – | – | 2.3 | – |
| O=c1c2c(O)cccc2oc2cc(NS(=O)(=O)c3ccc(Cl)cc3)c(O)c(O)c12 | – | 3.6 | 91.4 | 15.5 | 15 | 15 | 10.2 | 15 | – | – | – |
| O=c1c2c(O)cccc2oc2cc(NS(=O)(=O)c3cccc(OC(F)(F)F)c3)c(O)c(O)c12 | – | 5.8 | 116 | 20.5 | 12 | 12 | 13.9 | 12 | – | – | – |
| C#CCCCC(=O)OC(C)(C)[C@H]1CC[C@]2(CO2)[C@@H](OC(=O)N[C@@H](Cc2c[nH]c3ccccc23)C(=O)OCc2ccccc2)C1 | – | – | – | – | – | – | – | – | – | – | 33 |
| COc1c(NS(=O)(=O)c2cccc(OC(F)(F)F)c2)cc2oc3cccc(OC)c3c(=O)c2c1O | < 10 | > 20 | – | – | – | – | – | – | – | – | – |
| O=c1c2c(O)cccc2oc2cc(NS(=O)(=O)c3ccc(F)cc3)c(O)c(O)c12 | – | 5.5 | > 200 | 20.8 | 1 | 1 | 21.9 | 1 | – | – | – |
| O=c1c2c(O)cccc2oc2cc(NS(=O)(=O)c3ccc(I)cc3)c(O)c(O)c12 | – | 1.9 | 34.5 | 13.5 | 11 | 11 | 24.3 | 11 | – | – | – |
| O=c1c2c(O)cccc2oc2cc(NS(=O)(=O)c3ccc(N4CCCCC4)cc3)c(O)c(O)c12 | – | 1 | > 200 | 47.6 | 5 | 5 | 8.1 | 5 | – | – | – |
| O=c1c2c(O)cccc2oc2cc(NS(=O)(=O)c3ccc(C(F)(F)F)cc3)c(O)c(O)c12 | – | 3.5 | 58.5 | 30.2 | -1 | -1 | 10.3 | -1 | – | – | – |
| N#Cc1cccc(S(=O)(=O)Nc2cc3oc4cccc(O)c4c(=O)c3c(O)c2O)c1 | – | 2.1 | > 200 | 18.4 | 13 | 13 | 53 | 13 | – | – | – |
| CC(C)(C)c1ccc(S(=O)(=O)Nc2cc3oc4cccc(O)c4c(=O)c3c(O)c2O)cc1 | – | 2.6 | > 200 | 13.4 | 1 | 1 | 10.7 | 1 | – | – | – |
| N#Cc1ccc(S(=O)(=O)Nc2cc3oc4cccc(O)c4c(=O)c3c(O)c2O)cc1 | – | 4.2 | > 200 | 40.1 | 10 | 10 | > 40 | 10 | – | – | – |
| COc1c(NS(=O)(=O)c2cc(C(F)(F)F)ccc2C(F)(F)F)cc2oc3cccc(OC)c3c(=O)c2c1O | < 10 | > 20 | – | – | – | – | – | – | – | – | – |
